Activity calls are given as the source filed them. No cut-off for these calls is given here.
Key:
Liver microsomes [1] = test: Drug metabolism in human liver microsomes assessed as metabolite M3 level up to 50 mins by LC-MS analysis; assay type: ADME, Microsome
[2] = target: T1, Glucocorticoid receptor (Homo sapiens) (UniProt P04150); test: Transrepression activity at glucocorticoid receptor in human LPS and TPA-stimulated U937 cells assessed as effect on glucocorticoid-induced TNFalpha repression by beta lactamase reporter gene assay relative to dexamethasone; assay type: cell-based; conditions: U-937
T1 sequence (whole entry): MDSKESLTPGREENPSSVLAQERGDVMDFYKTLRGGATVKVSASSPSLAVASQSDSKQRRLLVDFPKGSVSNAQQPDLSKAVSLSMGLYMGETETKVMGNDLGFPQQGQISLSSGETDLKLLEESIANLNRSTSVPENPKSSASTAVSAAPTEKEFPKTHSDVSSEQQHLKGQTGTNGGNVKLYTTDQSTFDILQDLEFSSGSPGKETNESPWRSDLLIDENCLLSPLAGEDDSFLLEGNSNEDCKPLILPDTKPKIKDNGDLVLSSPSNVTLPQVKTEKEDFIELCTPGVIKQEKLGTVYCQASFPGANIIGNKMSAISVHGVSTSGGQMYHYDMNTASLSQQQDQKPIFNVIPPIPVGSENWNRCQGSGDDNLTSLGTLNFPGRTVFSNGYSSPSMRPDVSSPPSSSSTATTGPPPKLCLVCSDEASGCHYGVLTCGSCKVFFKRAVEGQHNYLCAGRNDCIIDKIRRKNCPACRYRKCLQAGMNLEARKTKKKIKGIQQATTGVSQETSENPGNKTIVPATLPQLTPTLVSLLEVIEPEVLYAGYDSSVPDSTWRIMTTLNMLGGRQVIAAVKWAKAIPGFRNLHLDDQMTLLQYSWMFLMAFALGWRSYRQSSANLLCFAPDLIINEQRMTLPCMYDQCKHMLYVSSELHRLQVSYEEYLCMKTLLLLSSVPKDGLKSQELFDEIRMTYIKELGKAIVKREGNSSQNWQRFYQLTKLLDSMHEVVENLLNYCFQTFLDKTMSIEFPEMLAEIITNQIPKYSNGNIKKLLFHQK
Outline: (§1)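 U937 cells stably carrying a β-lactamase reporter driven by the human TNF-α promoter (-1083 to +182), in 5% charcoal-stripped FBS. Stimulated with 1 µg/mL LPS plus 50 ng/mL TPA, compound exposure 16 h. β-Lactamase read out. Activity expressed as percent of the span between DMSO and 100 nM dexamethasone controls. Mean of at least three runs.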

Liver microsomes [3] = test: Drug metabolism in rat liver microsomes assessed as metabolite M1 level up to 50 mins by LC-MS analysis; assay type: ADME, Microsome
Rattus norvegicus [4] = test: Antiinflammatory activity in oxazolone-induced Sprague-Dawley rat chronic dermatitis model at 0.3 to 60 mg/kg, po qd administered after 7 days of oxazolone sensitization measured after 4 to 5 hrs last post treatment on day 14; assay type: functional, organism-based
Outline: (§2)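 Intact 6-month-old female Sprague-Dawley rats sensitized with oxazolone on ventral abdomen on Day 0. One randomly selected ear challenged with oxazolone on Days 7 and 9, other ear given vehicle. Daily oral dosing for 7 d from Day 7, with 6-methylprednisolone or DEX as positive controls. Blood taken ~4-5 h after last dose for plasma insulin. Inflammation read as inter-ear thickness difference.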

[5] = target: T1, Glucocorticoid receptor (Homo sapiens); test: Transactivation activity at GR-mediated modulation of MMTV promoter activity in human A549 cells transfected with luciferase gene linked to MMTV promoter after 16 hrs by luciferase reporter gene assay; assay type: cell-based
Outline: (§3)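 HeLa or A549 cells transiently transfected with a luciferase reporter under the MMTV promoter (two GREs), in 10% charcoal-stripped FBS. Compound exposure 16 h, then luciferase measured. Activity expressed as percent of the span between DMSO and dexamethasone controls. Mean of at least three runs.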

Liver microsomes [6] = test: Drug metabolism in rat liver microsomes assessed as metabolite M2 level up to 50 mins by LC-MS analysis; assay type: ADME, Microsome
Liver microsomes [7] = test: Drug metabolism in human liver microsomes assessed as metabolite M1 level up to 50 mins by LC-MS analysis; assay type: ADME, Microsome
[8] = target: T1, Glucocorticoid receptor (Homo sapiens); test: Transactivation activity at GR-mediated modulation of MMTV promoter activity in human HeLa cells transfected with luciferase gene linked to MMTV promoter after 16 hrs by luciferase reporter gene assay; assay type: cell-based; outline: as §3
[9] = target: T1, Glucocorticoid receptor (Homo sapiens); test: Transrepression activity at glucocorticoid receptor in human LPS and TPA-stimulated U937 cells assessed as effect on glucocorticoid-induced TNFalpha repression by beta lactamase reporter gene assay; assay type: cell-based; conditions: U-937; outline: as §1
[10] = target: T1, Glucocorticoid receptor (Homo sapiens); test: Transactivation activity at GR-mediated modulation of MMTV promoter activity in human HeLa cells transfected with luciferase gene linked to MMTV promoter after 16 hrs by luciferase reporter gene assay relative to dexamethasone; assay type: cell-based; outline: as §3
Liver microsomes [11] = test: Drug metabolism in human liver microsomes assessed as metabolite M2 level up to 50 mins by LC-MS analysis; assay type: ADME, Microsome
Glucocorticoid receptor = target: T2, Glucocorticoid receptor (Homo sapiens, UniProt P04150); test: Displacement of [3H]-dexamethasone from human full length GR expressed in insect Sf21 cells
T2 sequence (P04150 whole entry): T1 sequence (whole entry)
Outline: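 Human full-length GR expressed in insect cells, incubated with compound and 3H-dexamethasone overnight at 4 °C. Bound radioactivity quantified after filtration capture. Nonspecific binding defined with excess unlabelled dexamethasone. Mean of at least two runs.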

Liver microsomes [12] = test: Drug metabolism in rat liver microsomes assessed as metabolite M3 level up to 50 mins by LC-MS analysis; assay type: ADME, Microsome
[13] = target: T1, Glucocorticoid receptor (Homo sapiens); test: Transactivation activity at GR-mediated modulation of MMTV promoter activity in human A549 cells transfected with luciferase gene linked to MMTV promoter after 16 hrs by luciferase reporter gene assay relative to dexamethasone; assay type: cell-based; outline: as §3
Rattus norvegicus [14] = test: Toxicity in oxazolone-induced Sprague-Dawley rat chronic dermatitis model assessed as increase in plasma insulin level at 0.3 to 60 mg/kg, po qd administered after 7 days of oxazolone sensitization measured after 4 to 5 hrs last post treatment on day 14; assay type: organism-based; design: route oral; conditions: in vivo; outline: as §2

With `C[C@]12Cc3cnn(-c4ccc(F)cc4)c3C=C1CC[C@@]2(O)CCc1ccc(F)cc1C(N)=O` the Drug metabolism (Liver microsomes [1]) was “Active”, the Emax [2] was 73% and the Drug metabolism (Liver microsomes [3]) was “Active”. For the same molecule, the Activity (Rattus norvegicus [4]) was “Active”, the IP [5] was 186 nM and the Drug metabolism (Liver microsomes [6]) was “Active”. For the same molecule, the Drug metabolism (Liver microsomes [7]) was “Active”, the IP [8] was 153 nM and the IP [9] was 131 nM. For the same molecule, the Emax [10] was 23%, the Drug metabolism (Liver microsomes [11]) was “Active” and the Ki (Glucocorticoid receptor) was 3 nM. The Drug metabolism (Liver microsomes [12]) was “Not Active”, the Emax [13] was 35% and the Activity (Rattus norvegicus [14]) was “Non-toxic”.

Reference: ChEMBL document CHEMBL2146476, “Discovery of selective glucocorticoid receptor modulator MK-5932” (Bioorg Med Chem, 2011)
